The source made the active and inactive calls. No cut-off for these calls is given here.
Columns and labels:
[1] = Cytotoxicity against human 518A2 cells after 96 hrs by SRB assay; format: functional, cell-based; settings: 518A2, 96 h
[2] = tested on: 8505C; assay: Cytotoxicity against human 8505C cells after 96 hrs by SRB assay; format: functional, cell-based; settings: Homo sapiens, 8505C, 96 h
[3] = Cytotoxicity against human A253 cells after 96 hrs by SRB assay; format: functional, cell-based; settings: Homo sapiens, A253, 96 h
[4] = tested on: A2780; assay: Cytotoxicity against human A2780 cells after 96 hrs by SRB assay; format: functional, cell-based; settings: Homo sapiens, A2780, 96 h
[5] = tested on: A-431; assay: Cytotoxicity against human A431 cells after 96 hrs by SRB assay; format: functional, cell-based; settings: A-431, 96 h
[6] = tested on: A549; assay: Cytotoxicity against human A549 cells after 96 hrs by SRB assay; format: functional, cell-based; settings: Homo sapiens, A549, 96 h
[7] = tested on: DLD-1; assay: Cytotoxicity against human DLD1 cells after 96 hrs by SRB assay; format: functional, cell-based; settings: Homo sapiens, DLD-1, 96 h
[8] = tested on: FaDu; assay: Cytotoxicity against human FADU cells after 96 hrs by SRB assay; format: functional, cell-based
[9] = tested on: HCT-116; assay: Cytotoxicity against human HCT116 cells after 96 hrs by SRB assay; format: functional, cell-based; settings: HCT-116, 96 h
[10] = tested on: HCT-8; assay: Cytotoxicity against human HCT8 cells after 96 hrs by SRB assay; format: functional, cell-based; settings: HCT-8, 96 h
[11] = tested on: HT-29; assay: Cytotoxicity against human HT-29 cells after 96 hrs by SRB assay; format: functional, cell-based; settings: HT-29, 96 h
[12] = Cytotoxicity against human Lipo cells after 96 hrs by SRB assay; format: functional, cell-based; settings: Homo sapiens, Lipo, 96 h
[13] = tested on: MCF7; assay: Cytotoxicity against human MCF7 cells after 96 hrs by SRB assay; format: functional, cell-based; settings: Homo sapiens, MCF7, 96 h
[14] = tested on: SW-1736; assay: Cytotoxicity against human SW1736 cells after 96 hrs by SRB assay; format: functional, cell-based; settings: Homo sapiens, SW-1736, 96 h
[15] = tested on: SW480; assay: Cytotoxicity against human SW480 cells after 96 hrs by SRB assay; format: functional, cell-based; settings: SW480, 96 h
[16] = tested on: A549; assay: Induction of apoptosis in human A549 cells at IC90 concentration after 24 to 48 hrs using acridine orange/ethidium bromide dye by fluorescence microscopic analysis; format: functional, cell-based
In short: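 About 500,000 cells were seeded in flasks and grown for 24 h, then the medium was replaced with compound-containing medium. After 24–48 h, floating cells in the supernatant were pelleted, washed and resuspended in PBS, mixed with acridine orange/ethidium bromide and examined by fluorescence microscopy. Green nuclear fluorescence was scored as apoptotic and red nuclei as necrotic.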

[17] = Cytotoxicity against mouse NIH/3T3 cells after 96 hrs by SRB assay; format: cell-based; settings: NIH3T3, 96 h
[18] = tested on: A2780 (Homo sapiens); assay: Induction of apoptosis in human A2780 cells assessed as DNA ladder formation at IC90 concentration after 24 hrs by agarose gel electrophoresis

Row | Compound | IC50 [1] [µM] | IC50 [2] [µM] | IC50 [3] [µM] | IC50 [4] [µM] | IC50 [5] [µM] | IC50 [6] [µM] | IC50 [7] [µM] | IC50 [8] [µM] | IC50 [9] [µM] | IC50 [10] [µM] | IC50 [11] [µM] | IC50 [12] [µM] | IC50 [13] [µM] | IC50 [14] [µM] | IC50 [15] [µM] | Activity [16] | IC50 [17] [µM] | Activity [18]
1 | CC(C)OC(=O)[C@@]1(C)CC[C@]2(C)CC[C@]3(C)C(=CC(=O)[C@@H]4[C@@]5(C)CC[C@H](OC(=O)[C@@H](C)N)C(C)(C)[C@@H]5CC[C@]43C)[C@@H]2C1 | 5.48 | 3.51 | 3.5 | 1.7 | 3.11 | 3.17 | 5.67 | 5.48 | 4.82 | 3.32 | 3.47 | 4.73 | 3.52 | 3.46 | 3.47 | Active | – | –
2 | CC1(C)[C@@H](O)CC[C@]2(C)[C@H]3C(=O)C=C4[C@@H]5C[C@@](C)(C(=O)OCc6ccccc6)CC[C@]5(C)CC[C@@]4(C)[C@]3(C)CC[C@@H]12 | 18.2 | 8.1 | 10.7 | 20.3 | 23.6 | 6.15 | 22.7 | 5.48 | 20.6 | 25.2 | 11.5 | 11.5 | 13.5 | 2.74 | 6.17 | – | 21 | –
3 | CC(C)OC(=O)[C@@]1(C)CC[C@]2(C)CC[C@]3(C)C(=CC(=O)[C@@H]4[C@@]5(C)CC[C@H](O)C(C)(C)[C@@H]5CC[C@]43C)[C@@H]2C1 | 18.2 | 14.2 | 15.8 | 24.9 | 32 | 14.4 | 27.6 | 14.4 | 26.4 | 24.1 | 16 | 15.9 | 16 | 12.8 | 15.3 | – | 32.4 | –
4 | COC(=O)[C@@]1(C)CC[C@]2(C)CC[C@]3(C)C(=CC(=O)[C@@H]4[C@@]5(C)CC[C@H](O)C(C)(C)[C@@H]5CC[C@]43C)[C@@H]2C1 | 27.5 | 26.1 | 19.4 | 25.5 | 25.3 | 23.5 | 26.1 | 23.4 | 22.1 | 24.4 | 27.5 | 20.5 | 22.1 | 34.9 | 16.1 | – | 22.8 | –
5 | CCOC(=O)[C@@]1(C)CC[C@]2(C)CC[C@]3(C)C(=CC(=O)[C@@H]4[C@@]5(C)CC[C@H](O)C(C)(C)[C@@H]5CC[C@]43C)[C@@H]2C1 | 25.2 | 24.6 | 25 | 27 | 23.4 | 22.7 | 28.1 | 23.8 | 21.6 | 43.4 | 22.1 | 27.7 | 18.6 | 13.4 | 19.1 | – | 23.7 | –
6 | COC(=O)[C@@]1(C)CC[C@]2(C)CC[C@]3(C)C(=CC(=O)[C@@H]4[C@@]5(C)CC[C@H](OC(=O)CCN)C(C)(C)[C@@H]5CC[C@]43C)[C@@H]2C1 | – | – | – | – | – | – | – | – | – | – | – | – | – | – | – | Active | – | Active
7 | COC(=O)[C@@]1(C)CC[C@]2(C)CC[C@]3(C)C(=CC(=O)[C@@H]4[C@@]5(C)CC[C@H](OC(=O)[C@H](C)N)C(C)(C)[C@@H]5CC[C@]43C)[C@@H]2C1 [listing 1 of 2 here] | 3.54 | 4.31 | 3.61 | 2.98 | 3.48 | 2.77 | 4.49 | 4.52 | 2.74 | 2.8 | 2.87 | 4.3 | 3.54 | 3.22 | 3.52 | – | – | –
8 | COC(=O)[C@@]1(C)CC[C@]2(C)CC[C@]3(C)C(=CC(=O)[C@@H]4[C@@]5(C)CC[C@H](OC(=O)[C@@H](C)N)C(C)(C)[C@@H]5CC[C@]43C)[C@@H]2C1 | 2.26 | 2.92 | 2.26 | 2.24 | 2.36 | 2.26 | 3.35 | 2.25 | 2.25 | 2.26 | 2.8 | 3.56 | 2.25 | 2.25 | 3.52 | – | – | –
9 | COC(=O)[C@@]1(C)CC[C@]2(C)CC[C@]3(C)C(=CC(=O)[C@@H]4[C@@]5(C)CC[C@H](OC(=O)CN)C(C)(C)[C@@H]5CC[C@]43C)[C@@H]2C1 | – | – | – | – | – | – | – | – | – | – | – | – | – | – | – | Active | – | –
10 | CC1(C)[C@@H](O)CC[C@]2(C)[C@H]3C(=O)C=C4[C@@H]5C[C@@](C)(C(=O)O)CC[C@]5(C)CC[C@@]4(C)[C@]3(C)CC[C@@H]12 [ENOXOLONE] | 83.9 | 86.5 | 80.8 | 74.6 | 79.6 | 82.8 | 81.2 | 84.5 | 78.8 | 78.9 | 80.1 | 81.4 | 84.7 | 76.9 | 86.8 | Active | 18.5 | –
11 | COC(=O)[C@@]1(C)CC[C@]2(C)CC[C@]3(C)C(=CC(=O)[C@@H]4[C@@]5(C)CC[C@H](OC(=O)[C@H](C)N)C(C)(C)[C@@H]5CC[C@]43C)[C@@H]2C1 [listing 2 of 2 here] | – | – | – | – | – | – | – | – | – | – | – | – | – | – | – | Active | – | –

— ChEMBL document CHEMBL1268974, “Synthesis and antitumour activity of glycyrrhetinic acid derivatives” (Bioorg Med Chem, 2010)
